Data reported in publication PMC6045484 (ACS Omega, 2018).
≈ marks a conversion by molar mass, not a printed value.

How the values were obtained:
[1] = system: M. intracellulare (ATCC23068); test: in vitro antibacterial activity, modified alamarBlue procedure; format: cell-based, Mycobacterium intracellulare; conditions: Mycobacterium intracellulare; for IC50: ATCC23068, read-out: IC50 (concentration that affords 50% growth inhibition), M. intracellulare; for MBC: ATCC23068, read-out: MBC (minimum bactericidal concentration), M. intracellulare; for MIC: ATCC23068, read-out: MIC, M. intracellulare
In short: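 Modified alamarBlue microplate method. Test compound serially diluted in 20% DMSO/saline, duplicate wells, up to 20 μg/mL. Inoculum 2.0 × 10^6 CFU/mL in Middlebrook 7H9 with OADC, pH 7.3, containing 5% alamarBlue. Incubated 70–74 h at 37 °C, 10% CO2; fluorescence 544ex/590em read before and after. MIC: no blue-to-pink change. MBC by subculturing blue wells on agar. Ciprofloxacin control.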

C. albicans ATCC90028 = test: in vitro antifungal activity; format: cell-based, Candida albicans; conditions: Candida albicans; for IC50: ATCC90028, read-out: C. albicans IC50; for MFC: ATCC90028, read-out: C. albicans MFC; for MIC: ATCC90028, read-out: C. albicans MIC
In short: (§1)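 Modified NCCLS broth method in Sabouraud dextrose. Inoculum set by OD630 to 1.5 × 10^3 CFU/mL. Test compound serially diluted in 20% DMSO/saline, duplicate wells, up to 20 μg/mL. Incubated 70–74 h at 35 °C; 530 nm read before and after. IC50 is 50% growth inhibition; MIC is no detectable growth. MFC from clear wells subcultured on agar. Amphotericin B control.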

MRSA (ATCC33591) = test: in vitro antibacterial activity; format: cell-based, methicillin-resistant Staphylococcus aureus; conditions: Staphylococcus aureus, ATCC33591|MRSA, read-out: MIC, MRSA
In short: (§2)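 Test compound serially diluted in 20% DMSO/saline and plated in duplicate, up to 20 μg/mL. Inoculum in cation-adjusted Mueller–Hinton broth, pH 7.3, set by OD630 to 5 × 10^5 CFU/mL. Incubated 16–20 h at 35 °C; 530 nm read before and after. IC50 is 50% growth inhibition; MIC is no detectable growth. MBC from clear wells subcultured on agar. Ciprofloxacin control.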

C. neoformans ATCC90113 = test: in vitro antifungal activity; format: cell-based, Cryptococcus neoformans; conditions: Cryptococcus neoformans; for IC50: ATCC90113, read-out: C. neoformans IC50; for MFC: ATCC90113, read-out: C. neoformans MFC; for MIC: ATCC90113, read-out: C. neoformans MIC
In short: as §1

P. falciparum (W2) = test: in vitro antimalarial activity, plasmodial LDH; format: cell-based, Plasmodium falciparum; conditions: Plasmodium falciparum, W2, 72 h, read-out: P. falciparum (W2) IC50, CQ-resistant W2 strain, 72 h
In short: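 P. falciparum-infected erythrocytes (2% parasitemia, 2% hematocrit) in RPMI 1640 with 10% human serum and 60 μg/mL amikacin. Exposed to test compound dilutions for 72 h at 37 °C under 90% N2/5% O2/5% CO2. LDH measured with Malstat reagent (30 min, room temperature), then NBT/PES for 1 h in the dark, stopped with 5% acetic acid, read at 650 nm. IC50 from dose-response curves.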

A. fumigatus ATCC 90906 = test: in vitro antifungal activity; format: cell-based, Aspergillus fumigatus; conditions: Aspergillus fumigatus; for IC50: ATCC90906, read-out: A. fumigatus IC50; for MFC: ATCC90906, read-out: A. fumigatus MFC; for MIC: ATCC90906, read-out: A. fumigatus MIC
In short: as §1

[2] = system: SK-MEL, KB, BT-549, SK-OV-3, VERO and LLC-PK1 cells; test: cytotoxicity, neutral red uptake assay; format: cell-based, mammalian; conditions: highest test concentration 4760 ng/mL
In short: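 Cells seeded at 25 000/well and allowed 24 h to reach confluence. Test compound was then added and incubated 48 h. Viable cells were counted by a modified neutral red uptake method. The panel was four human cancer lines and two noncancerous mammalian kidney lines. Doxorubicin served as positive control and DMSO as negative control.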

SA (ATCC29213) = test: in vitro antibacterial activity; format: cell-based; conditions: Staphylococcus aureus; for IC50: ATCC29213, read-out: IC50 (concentration that affords 50% growth inhibition), SA; for MBC: ATCC29213, read-out: MBC (minimum bactericidal concentration), SA; for MIC: ATCC29213, read-out: MIC, SA
In short: as §2

[3] = system: L. donovani promastigotes; test: in vitro antileishmanial activity, alamarBlue assay; format: cell-based, Leishmania donovani; conditions: Leishmania donovani, 48 h; for IC50: read-out: L. donovani IC50, promastigotes, 48 h; for IC90: read-out: L. donovani IC90, promastigotes, 48 h
P. falciparum (D6) = test: in vitro antimalarial activity, plasmodial LDH; format: cell-based, Plasmodium falciparum; conditions: Plasmodium falciparum, D6, 72 h, read-out: P. falciparum (D6) IC50

SMILES | IC50 [1] | MBC [1] | MIC [1] | IC50 (C. albicans ATCC90028) | MFC (C. albicans ATCC90028) | MIC (C. albicans ATCC90028) | MIC (MRSA (ATCC33591)) | IC50 (C. neoformans ATCC90113) | MFC (C. neoformans ATCC90113) | MIC (C. neoformans ATCC90113) | IC50 (P. falciparum (W2)) | IC50 (A. fumigatus ATCC 90906) | MFC (A. fumigatus ATCC 90906) | MIC (A. fumigatus ATCC 90906) | cytotoxicity CTX [2] | IC50 (SA (ATCC29213)) | MBC (SA (ATCC29213)) | MIC (SA (ATCC29213)) | IC50 [3] | IC50 (P. falciparum (D6)) | further results
CCCCCOc1c(OC)cc(NC(C)CCCNC(=O)C(N)CCCNC(=N)N)c2nc(C(C)(C)C)ccc12 (stereo not shown) [compound 94, 2-Amino-N-(4-(2-tert-butyl-6-methoxy-5-(pentyloxy)quinolin-8-ylamino)pentyl)-5-guanidinopentanamide] | 11.2 µg/mL (≈ 20.1 µM) | 20 µg/mL (≈ 35.9 µM) | 20 µg/mL (≈ 35.9 µM) | 18.6 µg/mL (≈ 33.4 µM) | 20 µg/mL (≈ 35.9 µM) | 20 µg/mL (≈ 35.9 µM) | 10 µg/mL (≈ 17.9 µM) | 1.41 µg/mL (≈ 2.53 µM) | 2.5 µg/mL (≈ 4.48 µM) | 2.5 µg/mL (≈ 4.48 µM) | 4 µg/mL (≈ 7.17 µM) | > 20 µg/mL | > 20 µg/mL | > 20 µg/mL | NC (NC, not cytotoxic up to 4760 ng/mL (4.76 μg/mL)) | 5.85 µg/mL (≈ 10.5 µM) | 20 µg/mL (≈ 35.9 µM) | 10 µg/mL (≈ 17.9 µM) | 18 µg/mL (≈ 32.3 µM) | 4.76 µg/mL (≈ 8.53 µM) | IC90 [3]: 32 µg/mL (≈ 57.4 µM)
CCCCCOc1c(OC)cc(NC(C)CCCNC(=O)C(N)CC(C)C)c2nc(C(C)(C)C)ccc12 (stereo not shown) [compound 95, 2-Amino-N-(4-(2-tert-butyl-6-methoxy-5-(pentyloxy)quinolin-8-ylamino)pentyl)-4-methylpentanamide] | 12.6 µg/mL (≈ 24.4 µM) | 20 µg/mL (≈ 38.9 µM) | 20 µg/mL (≈ 38.9 µM) | 18.4 µg/mL (≈ 35.8 µM) | > 20 µg/mL | > 20 µg/mL | 10 µg/mL (≈ 19.4 µM) | 1.68 µg/mL (≈ 3.26 µM) | 2.5 µg/mL (≈ 4.86 µM) | 2.5 µg/mL (≈ 4.86 µM) | 2.3 µg/mL (≈ 4.47 µM) | > 20 µg/mL | > 20 µg/mL | > 20 µg/mL | NC (NC, not cytotoxic up to 4760 ng/mL (4.76 μg/mL)) | 2.56 µg/mL (≈ 4.97 µM) | 5 µg/mL (≈ 9.71 µM) | 5 µg/mL (≈ 9.71 µM) | 3.5 µg/mL (≈ 6.8 µM) | 3.5 µg/mL (≈ 6.8 µM) | IC90 [3]: 6.5 µg/mL (≈ 12.6 µM)
CCCCCOc1c(OC)cc(NC(C)CCCNC(=O)C(N)C(C)CC)c2nc(C(C)(C)C)ccc12 (stereo not shown) [compound 96, 2-Amino-N-(4-(2-tert-butyl-6-methoxy-5-(pentyloxy)quinolin-8-ylamino)pentyl)-3-methylpentanamide] | 12.2 µg/mL (≈ 23.7 µM) | 20 µg/mL (≈ 38.9 µM) | 20 µg/mL (≈ 38.9 µM) | > 20 µg/mL | > 20 µg/mL | > 20 µg/mL | 10 µg/mL (≈ 19.4 µM) | 4.95 µg/mL (≈ 9.62 µM) | 10 µg/mL (≈ 19.4 µM) | 10 µg/mL (≈ 19.4 µM) | > 4.76 µg/mL | > 20 µg/mL | > 20 µg/mL | > 20 µg/mL | NC (NC, not cytotoxic up to 4760 ng/mL (4.76 μg/mL)) | 5.35 µg/mL (≈ 10.4 µM) | 20 µg/mL (≈ 38.9 µM) | 10 µg/mL (≈ 19.4 µM) | 8.65 µg/mL (≈ 16.8 µM) | > 4.76 µg/mL | IC90 [3]: 32.6 µg/mL (≈ 63.4 µM)
CCCCCCCOc1c(OC)cc(NC(C)CCCNC(=O)C(N)CCCN)c2nc(C(C)(C)C)ccc12 (stereo not shown) [compound 110, 2,5-Diamino-N-(4-(2-tert-butyl-5-(heptyloxy)-6-methoxyquinolin-8-ylamino)-pentyl)pentanamide] | > 20 µg/mL | > 20 µg/mL | > 20 µg/mL | > 20 µg/mL | > 20 µg/mL | > 20 µg/mL | > 20 µg/mL | > 20 µg/mL | > 20 µg/mL | > 20 µg/mL | 1.6 µg/mL (≈ 2.94 µM) | > 20 µg/mL | > 20 µg/mL | > 20 µg/mL | NC (NC, not cytotoxic up to 4760 ng/mL (4.76 μg/mL)) | > 20 µg/mL | > 20 µg/mL | > 20 µg/mL | – | 3.2 µg/mL (≈ 5.88 µM) | –
